NR2E3 ag-1 – activates human NR2E3 receptor; Q9Y5X4; CHO-S Gal4-NCOR/VP16-NR2E3 two-hybrid, luciferase; inhibition of corepressor binding, % at 3.98 µM; 0.35% of 360,000 active; AID 602229;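 active = inhibition above the mean of all tested compounds plus 3 SD, cut at about 70% in these data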;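 also: 0% = DMSO with NR2E3 transfected cells and 100% = cells lacking NR2E3 construct; higher means lower luciferase signal from less NR2E3 corepressor binding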
CHT allo act – allosterically activates the human high affinity choline transporter | CHT-expressing cells, membrane potential dye, choline EC20; hits give high values; LV-AA mutant CHT in HEK293 cells | B-score at 10 µM | 0.49% of 310,000 active | AID 488977;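 active = initial fluorescence not abnormally high and integrated response B-score, plate-corrected, over 3 SD above library mean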
GalR3 antagonist – human GalR3 antagonism. HEK293 GalR3-CNG cAMP membrane potential fluorescence; galR3 body fused to GalR1 C-terminus. AID 651719. inhibition, % at 3 µM. 0.44% of 360,000 active;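 active = inhibition above the screen-wide average plus 3 SD, cut at about 13% in these data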;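 also: forskolin and galanin both at EC90 stimulate the cells; cAMP rise reported by CNG channel membrane potential dye signal; 0% = forskolin plus galanin with DMSO and 100% = forskolin alone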
Target sequence (O60755 1-299 limits assumed): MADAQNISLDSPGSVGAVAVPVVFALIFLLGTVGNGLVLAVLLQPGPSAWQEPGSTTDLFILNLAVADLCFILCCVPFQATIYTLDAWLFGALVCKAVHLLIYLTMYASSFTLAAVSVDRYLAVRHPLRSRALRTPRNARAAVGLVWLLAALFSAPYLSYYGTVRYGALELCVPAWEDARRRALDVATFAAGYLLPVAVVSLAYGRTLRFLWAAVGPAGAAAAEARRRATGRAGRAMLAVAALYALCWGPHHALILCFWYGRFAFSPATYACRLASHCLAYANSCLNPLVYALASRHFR
NR2E3 ag-2 – agonists of human nuclear receptor NR2E3. 0.12% of 320,000 active. Q9Y5X4. GST-NR2E3/biotin-RetCOR TR-FRET, 1536-well. inhibition of corepressor binding, % at 4.78 µM;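 active = percent inhibition above the cutoff of mean plus 3 SD of all tested compounds, set per screening campaign, cut at about 20% in these data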;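 also: 0% = DMSO wells and 100% = biotin wells as full block of FRET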
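Test system – NR2E3–RetCOR corepressor complex · Quantity – NR2E3 fusion 1.35 nM · Buffer or medium – Tris pH 7.5 · Incubation – Compound–protein incubation for 5 h at 4 °C · Technique – TR-FRET, Eu(K)-anti-GST donor, streptavidin-D2 acceptor, ex 340, em 617/671 nm · Evaluation – percent inhibition of 671/617 nm emission ratio versus biotin and DMSO controls · Plate – 1536-well format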
CHT block – inhibitors of human choline transporter CHT | Q9GZV3 | CHT-expressing cells, membrane potential dye, choline response; hits give low values | B-score at 10 µM | 0.86% of 310,000 active | AID 488975;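 active = B-score over 3 SD under the library average, and starting fluorescence ratio not unusually high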;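 also: choline stimulus applied at its EC90 after an EC20 pre-addition; B-score computed on integrated fluorescence ratio after choline addition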
NR2F2 inh – blocks human COUP-TFII nuclear receptor; HEK293T NGFI-A luciferase reporter, luminescence; inhibition, % at 8.6 µM; 0.7% of 370,000 active; AID 686940;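 active = inhibition above a per-plate cutoff, mean inhibition of test wells between control levels plus 3 SD, cut at about 38% in these data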;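 also: cells cotransfected with COUP-TFII expression vector driving the NGFI-A reporter; 0% = median of COUP-TF2 test wells and 100% = reporter-only cells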
Target sequence (P24468 whole entry, looked up): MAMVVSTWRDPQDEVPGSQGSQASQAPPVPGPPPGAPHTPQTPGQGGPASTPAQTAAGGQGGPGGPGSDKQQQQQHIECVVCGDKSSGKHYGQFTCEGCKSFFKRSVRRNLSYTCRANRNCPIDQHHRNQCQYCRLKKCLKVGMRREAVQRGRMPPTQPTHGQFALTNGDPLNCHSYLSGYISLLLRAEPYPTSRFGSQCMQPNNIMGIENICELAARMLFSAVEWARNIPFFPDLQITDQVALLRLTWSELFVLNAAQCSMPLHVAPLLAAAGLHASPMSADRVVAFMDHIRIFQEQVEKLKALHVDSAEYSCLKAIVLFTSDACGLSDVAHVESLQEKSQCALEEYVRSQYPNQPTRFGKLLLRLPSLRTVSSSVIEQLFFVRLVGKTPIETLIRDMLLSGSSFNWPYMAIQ
NR2E3 ag confirm – confirmation of human NR2E3 agonists; shares compounds with NR2E3 ag-1; CHO-S mammalian two-hybrid NR2E3-NCOR, luciferase luminescence; inhibition, % at 3.98 µM; 51% of 2,300 active; AID 624378;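 active = average inhibition above a cutoff equal to the mean inhibition of all tested compounds plus one SD, cut at about 70% in these data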;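 also: 0% = DMSO in NR2E3 cells and 100% = DMSO in cells lacking NR2E3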
VP16 counter – GAL4-VP16 reporter inhibition in NR2E3 agonist counterscreen; shares compounds with NR2E3 ag-1; CHO-S GAL4-VP16 luciferase reporter, luminescence; inhibition, % at 3.98 µM; 29% of 2,300 active; AID 624379;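 active = mean inhibition above a cutoff equal to the average over all tested compounds plus one standard deviation, cut at about 70% in these data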;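 also: luciferase from a UAS reporter driven by GAL4-VP16 transactivation; 0% = DMSO with VP16-transfected cells and 100% = DMSO with cells lacking VP16; higher means less reporter light so more repression of VP16 activity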
An asterisk follows results filed as active; i = inactive; x = no result given. Rows were chosen to be rich in hits. Some 2.3% of all compounds tested hit in one or more screens of this group.

SMILES | NR2E3 ag-1 | CHT allo act | GalR3 antagonist | NR2E3 ag-2 | CHT block | NR2F2 inh | NR2E3 ag confirm | VP16 counter
COc1ccc(S(=O)(=O)Nc2ccc(Cc3ccncc3)cc2)cc1C | 61 | i | x | 2 | i | x | 47 | 50
CCC(=O)NC(c1cccs1)c1cc([N+](=O)[O-])c2cccnc2c1O (stereo not given) | 63 | i | -3 | 0 | i | -9 | 94* | 51
COc1ccc(C(=O)Nc2cc([N+](=O)[O-])ccc2N2CCN(C)CC2)cc1 | -28 | i | -2 | 3 | i | -10 | x | x
O=C1c2ccccc2C(=O)N1Nc1ccccc1 | 58 | i | -4 | 1 | i | 1 | 19 | 20
CCOC(=O)c1c(CS(=O)(=O)c2ccccc2)n(C)c2cc(Br)c(O)c(CN(C)C)c12 | 6 | i | 0 | 1 | i | 16 | x | x
CCC(NC(=O)c1ccc2c(c1)c(C)c(C)n2Cc1ccc(-c2ccccc2C#N)cc1)c1ccccc1 (stereo not given) | x | x | x | x | x | -6 | x | x
O=C(COC(=O)c1c(F)cccc1F)Nc1ccc2[nH]c(=O)[nH]c2c1 | 3 | i | 0 | 5 | i | 6 | x | x
O=C1CCC[C@H]2C[C@H](NCc3ccc(Cl)cc3)CC[C@]23CCCN13 | x | x | x | x | x | 14 | x | x
CCCOc1ccc(NC(=O)c2c(-c3ccccc3)noc2C)cc1 | 27 | i | -2 | 0 | i | -14 | x | x
Cc1ccc(OCc2cc(C(=O)N(C)Cc3cnn(-c4ccccc4C)c3)no2)cn1 | 80* | i | -4 | 1 | i | 24 | 56 | 49
COC(=O)[C@H]1C[C@@]2(n3ccc4ccccc43)c3ccccc3N[C@H]2N1 | x | x | x | x | x | -7 | x | x
CCn1c(C)cc(C(=O)COC(=O)c2ccccc2[N+](=O)[O-])c1C | 105* | x | x | x | x | x | 89* | 87*
Cc1ccc(-c2c(NC(=O)c3ccccc3)nc3ncccn23)cc1 | x | x | x | x | x | 10 | x | x
O=C(Nc1nc2ncccn2c1-c1ccc(C(F)(F)F)cc1)c1ccccc1 | x | x | x | x | x | 5 | x | x
O=C(CSc1nc2ccccc2c(=O)[nH]1)Nc1ccc(N2CCOCC2)c(Cl)c1 | 49 | i | -7 | 5 | i | 8 | 27 | 46
CN(Cc1ccccc1)c1ncnc2sccc12 | 42 | i | -2 | 2 | i | 21 | x | x
Cc1ccc(-n2c(SCC(=O)Nc3ccccc3-c3ccccc3)nnc2-c2cnccn2)cc1 | x | x | x | x | x | -2 | x | x
C=CCN1C(=O)[C@@H](CC(=O)NCc2cccc(C(F)(F)F)c2)[C@]2(C(=O)OCC)CCCCC/C=C/12 | x | x | x | x | x | -13 | x | x
Cc1oc(-c2ccc(Cl)cc2)nc1CS(=O)CC(=O)NCc1ccco1 (stereo not given) | -4 | i | -8 | 3 | i | 4 | x | x
CC(C)C(=O)N1CC[C@H]2[C@H](CCCN2Cc2ccc(F)cc2)C1 | x | x | x | x | x | -24 | x | x
CCOC(=O)NC[C@@]1(C(=O)OC)CC(=O)N(Cc2ccc(Cl)cc2)[C@@H]1c1ccc(OC)cc1 | x | x | x | x | x | 2 | x | x
COC(=O)[C@]12C[C@H](CC(=O)N3CCSCC3)C(=O)N(Cc3ccco3)C1=C[C@H](C(C)(C)C)O[C@@H]2C | x | x | x | x | x | 4 | x | x
O=C(Nc1cccc(OC(F)(F)F)c1)C1Cc2c(-c3ccc4c(c3)OCO4)ccnc2O1 (stereo not given) | 81* | x | -8 | x | x | 26 | 82* | 19
CCCCCc1c(-c2ccccc2OC)ncn1CCc1ccccc1OC | 66 | x | -7 | x | x | 25 | 62 | 30
Cc1ccc(OCCNS(=O)(=O)c2ccc(N3CCCC3=O)cc2)cc1 | 61 | i | -6 | 2 | i | 7 | 86* | 72*
SMILES | NR2E3 ag-1 | CHT allo act | GalR3 antagonist | NR2E3 ag-2 | CHT block | NR2F2 inh | NR2E3 ag confirm | VP16 counter
CC(=O)OC12CCCN(C1)/C(=C/c1cccc(N(C)C)c1)C2 (stereo not given) | x | x | x | x | x | 20 | x | x
CC(C)C[C@H]1COc2cc(Br)ccc2S(=O)(=O)N1Cc1cn(Cc2ccco2)nn1 | x | x | x | x | x | 1 | x | x
O=[N+]([O-])c1ccc(NN=Cc2cccc3ccccc23)nc1 | -18 | x | -4 | x | x | -6 | x | x
COC(=O)c1ccc(Cn2ccc3ccc(-c4ccc5ccn(C(=O)c6cccc(OC)c6)c5c4)cc32)cc1 | x | x | x | x | x | -8 | x | x
Cn1c(SCc2cccc([N+](=O)[O-])c2)nc2ccccc2c1=O | 49 | x | -4 | 2 | x | -3 | 83* | 65
C=CCNC(=O)NC(=O)COC(=O)[C@H](C)NS(=O)(=O)c1c(C)c(C)cc(C)c1C | 15 | i | 11 | 6 | i | -1 | x | x
O=C(Cc1ccccc1)NNc1ccc2ccccc2c1 | 50 | i | -6 | -2 | i | 3 | 53 | 5
CC(C)Cn1c(N)c(C(=O)CSc2ccc3c(c2)OCCO3)c(=O)n(C)c1=O | 59 | i | -4 | -5 | i | 28 | 92* | 85*
Cc1ccc(/C=C2\SC(=S)N(CCCC(=O)Nc3cccnc3)C2=O)cc1 | 91* | i | x | 3 | i | x | 42 | 90*
Cc1c(NS(=O)(=O)c2cc3c(cc2Br)CCN3C(=O)C2CC2)c(=O)n(-c2ccccc2)n1C | x | x | x | x | x | -8 | x | x
Cc1cccc(NC(=O)CSc2nc3ccccc3c(=O)n2C)c1C | 81* | x | -5 | x | x | 3 | 91* | 80*
CC(C)(C)c1ccc(S(=O)(=O)N2CCCC(C(=O)NCc3ccco3)C2)cc1 (stereo not given) | x | x | x | x | x | 23 | x | x
CC(=O)N1c2ccc(S(=O)(=O)N3CCC(C(=O)N4CCN(c5cccc(C(F)(F)F)c5)CC4)CC3)cc2CC1C (stereo not given) | 99* | i | -4 | -1 | i | 31 | 89* | 76*
O=C(CSc1nc2c(c(=O)[nH]1)CCCC2)N1CCOCC1 | x | x | x | x | x | -4 | x | x
CC(CN1CCN(CCOCCO)CC1)CN1c2ccccc2Sc2ccc(Cl)cc21 (stereo not given) | 49 | x | -7 | x | x | 5 | 26 | 7
CCc1ccc(CN(C)C(=O)c2cc(COc3cncc(Cl)c3)on2)cc1 | -22 | x | -7 | x | x | 4 | x | x
Cc1ccc(NC(=S)NNC(=O)CSc2nnc(-c3ccc(C)cc3)n2C2CCCCC2)cc1 | x | x | x | x | x | 8 | x | x
Cc1cc(C(=O)OCC(=O)Nc2ccccc2)c(C)o1 | -13 | i | -2 | 4 | i | -3 | x | x
C=CCN1[C@H](C)COc2cccc(F)c2S1(=O)=O | x | x | x | x | x | -10 | x | x
COc1ccc(C)cc1NC(=O)NC1CC(=O)N(c2ccc3c(c2)OCCO3)C1 (stereo not given) | 72* | x | -6 | x | x | 19 | 78* | 11

Compound activity: PubChem, several laboratories
